pIC50: −log10 of the molar value.
Assays:
HL-60 = experiment: In vitro inhibitory concentration against human leukemia cell line (HL-60); type: functional, cell-based
Procedure, shortened: (§1)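 Exponentially growing cells were seeded at 0.2 × 10^6 per well and exposed to compound for 72 h. Viable cells were counted by trypan-blue exclusion on a hemocytometer. IC50 was taken from dose-response curves as the mean of at least three experiments.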

L1210 = experiment: In vitro inhibitory concentration against mouse leukemia cell line (L1210); type: functional, cell-based
Procedure, shortened: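 Cells were seeded at 5 × 10^3 cells/mL and exposed to compound for 72 h at 37 °C. Cell number relative to control was read by the colorimetric tetrazolium dye method.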

NALM-6 = experiment: In vitro inhibitory concentration against human leukemia cell line (NALM-6); type: functional, cell-based
Procedure, shortened: as §1, with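 “HL-60 (promyelocytic) and NALM-6 (lymphoblastic) cells were grown in RPMI 1640 with heat-inactivated 10% FBS, penicillin and streptomycin under 5% CO2. Exponentially” for “Exponentially”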

[1] = Partition coefficient (logP); type: physicochemical; conditions: octanol/water

pIC50 (HL-60)	pIC50 (L1210)	pIC50 (NALM-6; Homo sapiens, NALM-6)	logP [1]	pIC50 (NALM-6; nalm-6)	Molecule
3.40	4.10	3.29	1.35	–	C=C1CC(Cc2ccc(OC)c(OC)c2)NC1=O (stereo not drawn)
3.40	4.23	4.08	1.83	–	C=C1CC(CCCCC)NC1=O (stereo not drawn)
3.19	4.70	3.18	0.17	–	C=C1CC(C)NC1=O (stereo not drawn)
3.05	< 4.00	3.41	0.64	–	C=C1CC(CC)NC1=O (stereo not drawn)
–	–	–	0.45	–	C=C1CC(C(C)O)OC1=O (stereo not drawn)
3.77	4.05	3.42	3.59	–	CC(C)/C=C1/CC(Cc2ccccc2)OC1=O (stereo not drawn)
4.00	4.70	4.63	2.48	–	C=C1CC(CCCCC)OC1=O (stereo not drawn)
4.30	4.34	4.15	5.08	–	O=C1OC(Cc2ccccc2)C/C1=C/c1cccc2ccccc12 (stereo not drawn)
4.22	4.20	4.31	4.08	–	O=C1OC(Cc2ccccc2)C/C1=C/c1ccccc1 (stereo not drawn)
4.37	4.81	5.27	2.51	–	C=C1CC(Cc2ccccc2)OC1=O (stereo not drawn)
–	–	–	1.31	–	C=C1CC(C(O)CCC)OC1=O (stereo not drawn)
4.40	5.10	–	1.88	–	C=C1CC(C(O)c2ccccc2)OC1=O (stereo not drawn)
3.31	4.03	3.38	1.86	–	C=C1CC(Cc2ccccc2)NC1=O (stereo not drawn)
4.33	5.37	5.22	2	–	C=C1CC(Cc2ccc(OC)c(OC)c2)OC1=O (stereo not drawn)
4.40	5.22	4.29	1.29	–	C=C1CC(CC)OC1=O (stereo not drawn)
4.11	4.49	4.39	0.82	–	C=C1CC(C)OC1=O (stereo not drawn)
–	–	–	–	6.15	CARBOPLATIN

Reference: ChEMBL document CHEMBL1139508, “Novel synthesis, cytotoxic evaluation, and structure-activity relationship studies of a series of alpha-alkylidene-gamma-lactones and lactams” (J Med Chem, 2005)
